T cruzi repl: blocks replication of Trypanosoma cruzi; 300,000 compounds, 1.4% hits; inhibition, % (concentration not given with the values); AID 1885; T. cruzi beta-gal in NIH3T3, luminescence, 90 h;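 active means mean inhibition across valid replicates above about 55%, limit read from the data; inconclusive means mean below that limit but half or more replicates reach it; inactive means mean below it, under half of replicates reach it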;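 further: signal also drops with host cell toxicity which is not excluded here; higher percent means less beta-gal luminescence so fewer parasites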
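System: mouse NIH/3T3 fibroblasts infected with β-gal-expressing T. cruzi Tulahuen C4 / Input: NIH/3T3 cells, 5,000 per well / Buffer or medium: Low-serum DMEM with 2% FBS / Probe or stimulus: 5000 reporter trypomastigotes per well / Schedule: ≥90 h infection period, 3 h prior cell attachment / Measured by: GalScreen luminescence, 60 min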
TAG inh: inhibitors of triacylglycerol accumulation | H9c2 cells, Nile Red lipid (TAG) fluorescence; cells loaded with 200 µM oleic acid | 230,000 compounds, 0.66% hits | AID 651582 | inhibition, % at 12.5 µM;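 active means pattern-corrected inhibition of lipid staining of at least 50% with the nuclear-stain viability signal not falling by more than 50%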
CSC inhib: cancer stem cell inhibition | 300,000 compounds, 1.1% hits | cancer stem cell-like cells viability, luminescence | AID 2717 | inhibition, % at 7.5 µM; in the data active means inhibition above about 75%; inconclusive means no clear call, values can overlap the other calls; tested in HMLE shEcad cells
Bfl-1 A1 inh: inhibitors of the anti-apoptotic protein A1, read as caspase activation | MEF A1-2A-BIM cells, Caspase-Glo 3/7 luminescence, 3 h; percent of clofoctol response, vehicle zero | caspase activation, % (concentration not given with the values) | 330,000 compounds, 0.066% hits | AID 2462;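 active means over half of replicate activation scores above 10%, or exactly half above 10 with the replicate mean above 10; inconclusive means replicate mean below 10 yet half the replicates above 10; inactive means over half of replicates below 10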
Beta cell apopt: beta cell apoptosis inhibition; INS-1E cytokine-induced death, ATP luminescence, 48 h; percent of positive-control rescue, neutral wells zero; protection from apoptosis, % (concentration not given with the values); 300,000 compounds, 0.8% hits; AID 435005;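 active means Every replicate reaches about 75%, or at least half do and their mean reaches it too, limit read from the data; inconclusive means At least half of replicates reach the limit but their mean does not; inactive means Under half of replicates reach the limit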;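 further: higher means more ATP so stronger rescue from cytokine killing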
Calb FLC: affects C. albicans growth with fluconazole; 300,000 compounds, 0.57% hits; AID 1979; C. albicans CaCi-2 + fluconazole, Alamar Blue growth, 48 h; growth inhibition, % (test concentration not listed);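 active means growth inhibition above about 58% in most replicates, limit read from the data, passing the limit was not always enough; inconclusive means exactly half the replicates above a set limit; inactive means most replicates below a set limit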;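 further: all wells also contain fluconazole at 8 µg/ml as a sub-toxic cotreatment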
Numbers stand for hits; n = inactive; u = inconclusive; x = no result given. Rows were chosen to be rich in hits. Some 3.1% of all compounds tested hit in one or more screens of this group.

SMILES	T cruzi repl	TAG inh	CSC inhib	Bfl-1 A1 inh	Beta cell apopt	Calb FLC
CCCCS(=O)(=O)NC(=O)C1(C)CCN1C(=O)C/C=C/c1ccccc1 (stereo not given)	x	n	x	x	x	x
O=C1/C(=C/c2cccnc2)CCc2c1[nH]c1ccccc21	n	n	n	n	n	76
CC(=O)Nc1cc(NC(C)=O)cc(C(=O)NCC2(N3CCOCC3)CCCCC2)c1	x	n	x	x	x	x
COc1ccccc1C(=O)NNC(=O)C1CC=CCC1 (stereo not given)	n	x	n	n	n	n
COC(=O)c1ccc(-c2nc(CN3CCN(Cc4cccc(C)c4)CC3)c(C)o2)cc1	57.2	x	n	n	n	n
COc1ccc(C2CC(c3ccc(C)o3)=NN2C(C)=O)cc1 (stereo not given)	n	x	x	n	n	n
O=C(CSc1nnc(-c2ccc(Br)cc2)o1)Nc1cccc(C(=O)O)c1	n	n	n	n	n	n
c1ccc(N/N=C(\Cc2ncc[nH]2)c2ccccc2)cc1	n	n	n	n	n	114
Cc1ccc(CC(=O)Nc2nccs2)cc1C	n	x	n	n	n	n
C=C(C(=O)Oc1ccccc1C(C)(C)C)c1ccccc1	x	x	103	u	n	x
CC(=O)N1c2ccc(S(=O)(=O)NCC3CCC(C(=O)NCc4ccco4)CC3)cc2CC1C (stereo not given)	n	x	n	n	n	n
CCCCSc1ccc(NC(=O)c2cccnc2)cc1	n	x	n	n	100	n
CCCCOC(=O)c1[nH]c2c(c1C)C(=O)CC(c1cc(OC)c(OC)c(OC)c1)C2 (stereo not given)	n	n	n	n	74.9	n
COc1ccc(-c2cc(C3CCN(Cc4ccc([N+](=O)[O-])cc4)CC3)[nH]n2)cc1	85	x	n	n	n	n
Oc1ccc(CCNc2ncnc3ccc(Cl)cc23)cc1	n	n	86	n	107	x
CC1CCCN(c2ccc(C(=O)NCc3ccc4c(c3)OCO4)cc2[N+](=O)[O-])C1 (stereo not given)	n	n	n	n	n	n
Cc1ccc(Sc2ccc(NC(=O)CCl)cc2)cc1C	n	63	n	n	n	n
O=S(=O)(c1cccc2nonc12)N1CCCCC1	n	n	n	n	x	n
CC1(C)CC(=O)C2=C(C1)c1c(ccc3ccccc13)NC2c1ccc(C(=O)O)cc1 (stereo not given)	n	x	n	n	n	n
OCC1(Cc2ccc(F)cc2)CCCN(CCCC(F)(F)F)C1 (stereo not given)	n	x	n	n	n	n
Cc1ccc(NC2=C/C(=N\S(=O)(=O)c3cccs3)c3ccccc3C2=O)c(C)c1	57	n	n	n	114	n
Cc1ccc2nc(-c3ccncc3)cc(C(=O)NCCc3ccc(F)cc3)c2c1	56	n	n	n	n	n
Cc1noc(C)c1CSCC(=O)N(C)CC(=O)Nc1ccc(Cl)c(Cl)c1	n	n	n	9.7	n	n
CC(C)N=c1scc(-c2ccco2)n1/N=C/c1ccc(O)c(O)c1	x	x	98.8	n	n	x
O=C(CSc1nc2ccccc2c(=O)n1-c1ccccc1)N/N=C/C=C/c1ccccc1[N+](=O)[O-]	n	n	77.6	n	n	n
SMILES	T cruzi repl	TAG inh	CSC inhib	Bfl-1 A1 inh	Beta cell apopt	Calb FLC
CCc1nnc(NC(=O)c2cccc(C(=O)Nc3nnc(CC)s3)n2)s1	n	x	n	n	76.2	n
O=[N+]([O-])c1nn(-c2cccc(Cl)c2)n(O)c1=NCc1cccnc1	n	x	n	n	n	n
Cc1c(CCOC(=O)CC23CC4CC(CC(C4)C2)C3)sc[n+]1CC(=O)c1ccc(Br)cc1	n	n	117.5	n	n	n
O=C(/C=C/c1ccc2c(c1)S(=O)(=O)N(Cc1ccccc1)[C@H]2CC(=O)N1CCOCC1)N1CCOCC1	x	n	n	n	n	x
CCn1c2ccccc2c2cc(NS(=O)(=O)c3ccc(C)cc3)ccc21	n	n	84	n	n	n
Cc1ccc(Cl)cc1N1CCN(Cc2cc(=O)n3ccsc3n2)CC1	n	n	x	n	n	n
O=C(COc1ccc(/C=C2/NC(=O)NC2=O)cc1)Nc1ccc(F)cc1	n	n	n	n	n	n
O=C(CCNC(=O)c1ccc(Cl)cc1)Nc1ccccc1N1CCCCC1	n	n	n	n	n	n
O=C1C(Nc2ccc(O)cc2)=C/C(=N/S(=O)(=O)c2cccs2)c2ccccc21	58	n	x	x	x	n
COc1ccc2cc(C(=O)N3CCC(Cc4ccccc4)CC3)[nH]c2c1	n	x	n	n	n	n
O=C(Sc1ccc(Cl)cc1)c1cccc(Cn2cc(C(F)(F)F)ccc2=O)c1	n	n	n	n	n	n
O=C1OCCN1N1CCOC1=O	x	n	x	x	x	x
O=C1C(c2ccccc2)=[N+]([O-])c2ccccc21	n	n	81.8	n	n	n
CNC(=O)C(=O)NCC1OCCN1S(=O)(=O)c1ccc([N+](=O)[O-])cc1 (stereo not given)	n	x	n	n	x	n
N#Cc1c(NC(=O)Cn2c(=O)oc3ccccc32)oc(-c2ccccc2)c1-c1ccccc1	n	n	86.5	n	n	n
CN(C)C(=O)c1ccc(NC(=O)c2cccnc2)cc1	n	n	n	n	96	n
Oc1ccc(-c2nnc(-c3ccc(O)cc3)nn2)cc1	n	n	n	n	n	n
N#Cc1nc(COc2ccc(Br)cc2)oc1N1CCN(Cc2ccccc2)CC1	x	n	x	x	x	x
O=C(Nc1ccc(Cl)cc1)c1nc[nH]c1C(=O)NCCN(CCNC(=O)c1[nH]cnc1C(=O)Nc1ccc(Cl)cc1)CCNC(=O)c1[nH]cnc1C(=O)Nc1ccc(Cl)cc1	x	n	101.3	n	103.6	x
CCOC(=O)CSc1ccc(C(=O)N2CCN(C)CC2)cc1[N+](=O)[O-]	n	n	n	n	n	102.0
Cc1ccc(CNc2ccc3c(c2)OCO3)cc1	82	x	n	n	n	n
O=C1C=CC(=O)N1c1ccc(O)cc1	n	n	n	n	n	n
COc1ccc(S(=O)(=O)N2CCC(C(=O)NCC3CCCCC3)CC2)cc1	n	x	n	n	n	n
CC1CCC2(CC1)NC(=O)N(CC(=O)NC(C)c1ccc(F)c(F)c1)C2=O (stereo not given)	x	n	n	n	n	x
COc1cc(-c2ccc3c(=O)c4ccccc4sc3c2)cc(OC)c1OC	x	n	n	n	n	x
COc1ccccc1C1C([N+](=O)[O-])=CC([N+](=O)[O-])=CN1C (stereo not given)	n	n	n	n	n	n
N/C(=N\OC(=O)c1cccc(Cn2cc(C(F)(F)F)ccc2=O)c1)c1ccc(Cl)cc1	n	n	n	n	113	n
CCOCCCN(C)C1CCN(C(=O)c2oc3ccccc3c2NC(=O)c2ccc(F)cc2)CC1	56	x	n	n	n	n
Cc1nn2c(SCC(=O)c3cccs3)cc(C(C)(C)C)nc2c1-c1ccccc1	58.6	n	n	n	n	n
CCOc1ccc(N(C)S(=O)(=O)c2ccc(C)c(C(=O)OCC(=O)c3c[nH]c4ccccc34)c2)cc1	n	n	n	n	75	n
